From the RNAGym collection of RNA variant scans (doi:10.1126/science.aae0568) come the findings set out here.

Sequences and labels used below:
B1: tRNA (parent)
chain: GUUCCGUUGGCGUAAUGGUAACGCGUCUCCCUCCUAAGGAGAAGACUGCGGGUUCGAGUCCCGUACGGAACG

This sample holds only a part of the variants without activity.

The variants in the data set derive from B1. Description: yeast fitness relative to wild type (ratio to wild type); higher = fitter; tRNA-Arg(CCU), competitive growth, 37 C, YPD. In short, it runs like this: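 Changes in genotype frequencies gave Darwinian fitness relative to wild type. Frequencies were read by 100-nucleotide paired-end sequencing of gene amplicons before and after pooled Saccharomyces cerevisiae strains, carrying tRNA-Arg(CCU) gene variants at the native locus, were competed in YPD at 37°C for 24 hours in six replicates. A genotype was kept only with ≥ 100 starting reads, and estimates < 0.5 were set to 0.5.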
On to C5A C31U C33U A42C C49U A65C, for which the yeast fitness is no more than 0.5.
Consider C4U U16A A37U C49U C61G A70G, for which the yeast fitness is no more than 0.5.
The same measure for C5A G6C C11G U19A C49A: 0.571; for C4U U7C A15C U16G A70G: no more than 0.5; for C5A C27G C30U U32C A36G A37U G67A: no more than 0.5.
As for C5A A15G C61A, the figure is no more than 0.5; as for C4U U32G A57G, no more than 0.5; as for C5A A21U C61A C62G, no more than 0.5.
As for C5A A14G C55A A70U, the figure is no more than 0.5.
As for C5A C46G C49A G67C, the yeast fitness was no more than 0.5.
As for C5A C31G G56C G58C, the figure is no more than 0.5; as for C5A C55U A65G, 0.583.
The same measure for C4U U26A C46U: 0.972.
Take C5A C24U G25C C30G G50C G56A C66U: the yeast fitness was no more than 0.5.
As for C5A C22A A36U A40U, the figure is no more than 0.5.
Turning to C5A C22G C29A A43U G68A, the yeast fitness was no more than 0.5.
As for C4U U13A U59A, the figure is 0.811.
As for C5A C33U A36G, the figure is 0.532; as for C5A C24G C31G, 0.555; as for C5A C27U A37U, no more than 0.5.
The same measure for C5A C60G C66G A69G: no more than 0.5; for C4U U26C C31A C49G G63C A69U: no more than 0.5; for C5A A20C A21G A65G C66U: no more than 0.5.
Consider C5A C33U A43U C49G G50C C61U C66U, for which the yeast fitness was no more than 0.5.
The same measure for C5A C31G C55A: no more than 0.5.
As for C4U U8A U13C A37G C46A, the figure is no more than 0.5.
As for C5A C49A G68C, the figure is 0.536; as for C5A A21C U54G C60U, no more than 0.5.
As to C5A C22G A65C, the yeast fitness came to 0.582.
As for C5A C31G A37G C62U G63C, the figure is 0.577.
The same measure for C4U U8C A36G G44C: 0.676.
The same measure for C4U U8G G12A C55U: no more than 0.5.
Consider C5A G10C C22U A43G G58C C66G, for which the yeast fitness is no more than 0.5.
Consider C5A A15C C29A A42C A45G, for which the yeast fitness turned out to be 0.551.
As for C5A A20U C31U C61U U64A, the yeast fitness is no more than 0.5.
Consider C5A C61G A70G, for which the yeast fitness worked out at 0.585.
As for C5A G9C G38C G63C C66U, the figure is no more than 0.5; as for C5A C11U C49U, no more than 0.5; as for C5A A21G C31G, 0.62.
As for C5A C22G C49G G68C, the figure is 0.578; as for C5A C34U G41C A69G, no more than 0.5.
C4U U32A G41C A43C: the yeast fitness is no more than 0.5.
The same measure for C5A A21U C55A: 0.572; for C4U U8C A37U A45U C49U: no more than 0.5.
As for C5A C60A, the figure is 0.651.
Take C5A C24G C34G: the yeast fitness is no more than 0.5.
On to C5A A20U C31G, for which the yeast fitness is 0.585.
The same measure for C4U U47A G51C A70U: no more than 0.5; for C5A C11G C55U C61A: no more than 0.5.
Consider C5A C22G C49G, for which the yeast fitness turned out to be 0.563.
The same measure for C5A C34G C46U A70U: no more than 0.5; for C5A A15C C29A C60G: no more than 0.5; for C5A C31G U54C: 0.588.
As for C5A A14G C31U, the figure is 0.721; as for C4U U35G A65G, 0.607; as for C4U U13G C29U C34U, no more than 0.5.
The same measure for C5A C31A: 0.971; for C5A C31U: 0.885.
As for C5A C31G, the yeast fitness worked out at 0.889.
The same measure for C5A G17A C46A C55G: no more than 0.5; for C5A G12C C34U: no more than 0.5.
As for C5A A20G U32G A43C A45U, the figure is no more than 0.5; as for C5A A37C C49A G68U, no more than 0.5; as for C4U U8C U47A, 0.601.
As for C4U U13A G23A A36U G39C C62A U64A, the figure is 0.537; as for C5A C29U C66U, 0.581.
Regarding C5A C27G C33A A40U G48C U54A, the yeast fitness amounted to 0.506.
Turning to C5A C33U G39C C55A G67C, the yeast fitness is no more than 0.5.
The same measure for C5A C22A C27G A43U C60A: no more than 0.5.
The same measure for C4U U32A U35C: 0.511; for C5A C30A U64C: 0.547; for C4U U28G C61U C62U: no more than 0.5.
Regarding C5A A21C C30G C34U G38C C49U C55U A70C, the yeast fitness was no more than 0.5.
As for C5A A21C A43C G48A C66A, the figure is no more than 0.5; as for C5A C22G G25A, no more than 0.5; as for C5A C31A A40C A43U A65G C66G, no more than 0.5.
The same measure for C4U U8C A15C G63C: no more than 0.5; for C5A C33U C46G C66G G67A A69C: no more than 0.5.
As for C5A G6C C30G A42G, the figure is 0.606.
Consider C5A G9C A36U U54A C55U, for which the yeast fitness is no more than 0.5.
For C5A G6C A15G A40G, the yeast fitness was no more than 0.5.
The same measure for C5A A42C U47A C49A G51U C61U G68A: no more than 0.5.
The same measure for C5A A20C C61U: no more than 0.5.
The same measure for C5A A14G A15G C22G A37U: no more than 0.5; for C4U U13A G23A C24A A36U G39C C62A U64A: no more than 0.5.
As to C4U U8A U32G U35A C62U, the yeast fitness is 0.707.
As for C5A C11U C31G A70U, the figure is no more than 0.5; as for C5A A21C C30G C34U G38C C49U, no more than 0.5; as for C4U U8C A37U A45U C49U A65G, no more than 0.5.
As for C5A C24G U26A C29G U32A, the figure is 0.531; as for C5A C11A C34A A40U, 0.696.
With C4U U16A A65C, the yeast fitness came to 0.612.
The same measure for C5A C22U C30U G68U: no more than 0.5.
The same measure for C5A G6A U16A A45G G50A: no more than 0.5; for C5A A15C C27U C30U U32G U35A A37C U54A: no more than 0.5; for C4U U28C A36C: no more than 0.5.
The same measure for C5A C11G G41C: 0.561; for C5A A14G C22G C60U C61U: no more than 0.5; for C5A C27U A36U: no more than 0.5.
In the case of C5A C31U U35C C49G, the yeast fitness was no more than 0.5.
For the variant C5A A40C C46U G52C A70C, the yeast fitness is no more than 0.5.
On to C5A A15U C31G G39A A57U C60A, for which the yeast fitness was no more than 0.5.
The same measure for C5A A21C C24A A70U: no more than 0.5; for C5A A15U A69C: no more than 0.5.
Regarding C4U U19A A42C, the yeast fitness was 0.825.
The same measure for C5A C46U C49U: 0.809; for C4U U26C A42U G50C A65U: 0.552; for C5A C29G A37G G41A A43U: no more than 0.5.
Regarding C5A C11G G41C G68U, the yeast fitness came out at 0.524.
In the case of C4U U59A, the yeast fitness turned out to be 0.999.
On to C4U U59G, for which the yeast fitness is 0.909.
As for C5A A20C A57U, the figure is no more than 0.5; as for C5A A15G G18C C29A U54A, no more than 0.5; as for C5A C11G G51A C62U, no more than 0.5.
As for C5A C11G C30G A36U C60A, the figure is no more than 0.5; as for C5A A15G C33A C61U G67A, no more than 0.5; as for C4U U7C C29G C49A, no more than 0.5.
As for C5A C22G C29A G67A, the figure is 0.531.
C5A C34G A65C: the yeast fitness is no more than 0.5.
Regarding C5A C46U U59C, the yeast fitness was determined as 0.728.
As for C4U U19C A43U, the figure is 0.955.
Consider C5A C24G G63A, for which the yeast fitness was no more than 0.5.
As for C5A C49U, the figure is 0.848; as for C5A C49G, 0.704.
The same measure for C4U U8A U13C A57C: no more than 0.5; for C4U U16C C34A A42U: 0.726.
The same measure for C5A A40G C46A: 0.773.
In the case of C5A C11A C24U U26C C29U C31G, the yeast fitness was no more than 0.5.
The same measure for C4U U8A C22U: no more than 0.5.
As for C5A C31U A70G, the yeast fitness was determined as 0.614.
The same measure for C4U U8A A20G C24A: no more than 0.5.
Regarding C4U U7C A57U C61U, the yeast fitness was no more than 0.5.
With C4U U26C G44A, the yeast fitness was 0.569.
As for C5A C24U C62U, the figure is 0.624; as for C5A A57G C60G, no more than 0.5; as for C5A C11G G41C A57G, 0.554.
As for C4U U7G C11G C46G, the figure is no more than 0.5.
C5A C22A G50C: the yeast fitness turned out to be 0.738.
Regarding C5A A69C, the yeast fitness worked out at 0.919.
As for C5A C11U A14U C27U A36U A43G C46U, the figure is no more than 0.5; as for C4U U32A A69U, 0.601.
For the variant C5A A20C C22A C24U C31U G67A, the yeast fitness is no more than 0.5.
As for C5A G17C A43U U59A, the figure is 0.609.
The same measure for C5A A14G C24A U32C: no more than 0.5; for C4U U8G U19A A21C A70U: no more than 0.5; for C5A A45U C49U: 0.64.
The same measure for C5A C30A A70U: 0.742; for C5A A14G A20U A37C C49A: no more than 0.5; for C5A C22G C27G A36U A40C C66U: no more than 0.5.
As to C5A A45U G48A G56A, the yeast fitness was found to be 0.706.
For C5A A21G, the yeast fitness was determined as 0.942.
Turning to C5A A65G, the yeast fitness turned out to be 0.978.
Regarding C4U U13A C46U U53A, the yeast fitness worked out at 0.633.
As for C5A G17A A36G A70G, the figure is no more than 0.5.
As for C5A A14C A45G, the figure is no more than 0.5; as for C5A C31A C49U, no more than 0.5.
The same measure for C5A C33G C49U C61G A69C: no more than 0.5.
With C5A A21C C34G G52A C62G, the yeast fitness was found to be 0.565.
As for C5A A14C U26A C34U C55G, the figure is no more than 0.5.
For C5A C22U C49U G50C, the yeast fitness was no more than 0.5.
As for C5A C33U C46A, the figure is no more than 0.5; as for C5A C33U C46G, no more than 0.5.
The same measure for C5A A14C A21U C34U G38C: no more than 0.5.
As for C5A A14G C24G C31U A43G, the figure is no more than 0.5; as for C5A C11G G41C G48C, no more than 0.5; as for C5A A15U C24A G25A U47C G52C, no more than 0.5.
Consider C4U U19A C27G A43U C46A C49U, for which the yeast fitness is no more than 0.5.
